Legend:
[1] = melting temperature; fluorescence melt of hairpins on a sequencing array, two-state fit, raised by 9.35 °C to match UV melts; conditions: sodium 0.088 M
Summary of the method: (§1)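 Library hairpins on a sequenced MiSeq flow cell carried annealed Cy3 and quencher oligos, and their Cy3 fluorescence was imaged in 50 mM Na-HEPES pH 8.0 with 25 mM NaCl, in 2.5 °C steps up to 60 °C. Signals were normalised to Cy3 before quenching and to control constructs. Melting temperature and folding enthalpy were obtained from bootstrapped two-state fits, combined by inverse-variance weighting across four replicates, and the fitted temperatures were then raised by 9.35 °C to match UV melts.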

[2] = folding enthalpy; higher = less favourable; fluorescence melt of hairpins on a sequencing array, two-state fit; conditions: sodium 0.088 M
Summary of the method: as §1

| Sequence | Tm [1] | folding enthalpy [2] |
| --- | --- | --- |
| CGTTACGGAAACGTACG (((.(((....)))))) | 45.4 °C | -26.3 kcal/mol |
| CGTTAGAAATAACG (((((....))))) | 37 °C | -20.5 kcal/mol |
| CGTTCCGGAAACGGCACG (((.(((....))).))) | 48.5 °C | -34.9 kcal/mol |
| CGTTCCGGAAACGGGACG (((.(((....))).))) | 57.6 °C | -42.9 kcal/mol |
| CGTTCCGGAAACGGTACG (((.(((....))).))) | 50 °C | -31.5 kcal/mol |
| CGTTCGAAAGAACG (((((....))))) | 58.2 °C | -30.6 kcal/mol |
| CGTTCGGAAACGAATACG ((((((....)))..))) | 36.7 °C | -19.2 kcal/mol |
| CGTTGCCGGAAACGGACG (((..(((....)))))) | 44.3 °C | -13.3 kcal/mol |
| CGTTGCGGAAACGCCACG (((.(((....))).))) | 49.5 °C | -29.8 kcal/mol |
| CGTTTACGGAAACGTACG (((..(((....)))))) | 40.1 °C | -19.2 kcal/mol |
| CGTTTCCGGAAACGGACG (((..(((....)))))) | 49.3 °C | -17.1 kcal/mol |
| CGTTTCGGAAACGAGACG (((.(((....))).))) | 49.1 °C | -24.9 kcal/mol |
| CGTTTCGGAAACGATACG (((.(((....))).))) | 45.6 °C | -33.6 kcal/mol |
| CTAGGGAAACCTAG (((((....))))) | 39.4 °C | -17.2 kcal/mol |
| CTCAGGAAACTGAG (((((....))))) | 46.3 °C | -22.6 kcal/mol |
| CTCCTGAAAAGGAG (((((....))))) | 51.2 °C | -20.3 kcal/mol |
| CTGATGAAAATCAG (((((....))))) | 43.4 °C | -22 kcal/mol |
| CTGCGGAAACGCAG (((((....))))) | 61.8 °C | -31.6 kcal/mol |
| CTTACGAAAGTAAG (((((....))))) | 49.2 °C | -19.3 kcal/mol |
| GAAAAACGAAAGTTCTTC (((.(((....))).))) | 28.2 °C | -13.4 kcal/mol |
| GAAAACCGAAAGGTCTTC (((.(((....))).))) | 35.8 °C | -18.9 kcal/mol |
| GAAAACGAAAGTTGCTTC ((((((....)))..))) | 33.1 °C | -19.8 kcal/mol |
| GAAAAGCCGAAAGGCTTC (((..(((....)))))) | 36.8 °C | -7.3 kcal/mol |

| Sequence | Tm [1] | folding enthalpy [2] |
| --- | --- | --- |
| GAAAAGGCGAAAGCCTTC (((..(((....)))))) | 38.9 °C | -9.06 kcal/mol |
| GAAAAGGGAAACCTTTCC (.(((((....))))).) | 27.7 °C | -13.9 kcal/mol |
| GAAAATGAAAATTTTC ((((((....)))))) | 38.6 °C | -23.1 kcal/mol |
| GAAAATGGAAACATTTCC (.(((((....))))).) | 28.6 °C | -17 kcal/mol |
| GAAACAGAAATGTTTC ((((((....)))))) | 45.9 °C | -28.5 kcal/mol |
| GAAACCCCGAAAGGGTTC (((..(((....)))))) | 35.7 °C | -14 kcal/mol |
| GAAACCGAAAGGTGGTTC ((((((....)))..))) | 32.3 °C | -11.8 kcal/mol |
| GAAACCGAAAGGTTCTTC ((((((....)))..))) | 54.4 °C | -22.5 kcal/mol |
| GAAACCGAAAGGTTTTC ((((((....))).))) | 50.6 °C | -17.3 kcal/mol |
| GAAACCGGAAACAGTTTC (((((.(....).))))) | 30.8 °C | -25 kcal/mol |
| GAAACCGGAAACGATTTC ((((.((....)).)))) | 34 °C | -28.9 kcal/mol |
| GAAACCGGAAACGGTTTC (((((((....))))))) | 65.7 °C | -39 kcal/mol |
| GAAACGGGAAACTGTTTC (((((.(....).))))) | 44.9 °C | -27.5 kcal/mol |
| GAAACTGAAAAGTTTC ((((((....)))))) | 50.4 °C | -31.5 kcal/mol |
| GAAAGACGAAAGTCCTTC (((.(((....))).))) | 32.8 °C | -15.6 kcal/mol |
| GAAAGAGCGAAAGCTTTC (((..(((....)))))) | 32.5 °C | -13.8 kcal/mol |
| GAAAGCCCGAAAGGGTTC (((..(((....)))))) | 27.9 °C | -10.6 kcal/mol |
| GAAAGCGAAAGCTGTTTC ((((((....)))..))) | 32 °C | -9.68 kcal/mol |
| GAAAGCGAAAGCTTGTTC ((((((....)))..))) | 36.8 °C | -12.5 kcal/mol |
| GAAAGCGGAAACGTTTTC ((((.((....)).)))) | 42.4 °C | -30.5 kcal/mol |
| GAAAGGAAACTTTC (((((....))))) | 30.4 °C | -16.9 kcal/mol |
| GAAAGGGCGAAAGCCTTC (((..(((....)))))) | 24.8 °C | -9.82 kcal/mol |
| GAAAGGGGAAACCCTCTC ((.((((....)))).)) | 26.8 °C | -17.3 kcal/mol |

From the array DNA melting data of Ke et al. (doi:10.1101/2024.01.08.574731)
